In ChEMBL document CHEMBL1165934, “Synthesis and in vitro toxicity of 4-MTA, its characteristic clandestine synthesis byproducts and related sulfur substituted alpha-alkylthioamphetamines” (Bioorg Med Chem, 2010):

Tests used:
HEK293 [1] = assay: Cytotoxicity against human HEK293 cells assessed as cell viability after 48 hrs by neutral red assay; type: cell-based; details: HEK293, 48 h
In short: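 HEK293 cells grown in DMEM with 10% FBS and 2 mM L-glutamine. Seeded at 5x10^4 cells/well and grown to sub-confluence (24-36 h), then exposed 48 h. Neutral red dye was added for 3 ± 1 h, then solubilised in 50% ethanol-1% acetic acid. A540 read with A690 background. Viability was taken as % of vehicle. pEC50 came from a sigmoidal fit (Hill slope 1) over 4 concentrations, triplicate, two independent days.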

HEK293 [2] = assay: Cytotoxicity against human HEK293 cells over expressing human SERT assessed as cell viability after 48 hrs by neutral red assay; type: cell-based; details: HEK293, 48 h
In short: (§1)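 Stably transfected HEK293 lines, passage ≤30, kept in DMEM with 10% FBS, 2 mM L-glutamine and Geneticin. Cells seeded at 5x10^4/well and grown to sub-confluence (24-36h), then exposed 48h. Neutral red uptake for 3 ± 1 h, then ethanol/acetic acid solubilisation, A540 minus 690 nm. Viability taken relative to vehicle. Range 1 µM-1 mM, 4 concentrations in triplicate on two independent days. pEC50 from sigmoidal fit (Hill slope 1).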

HEK293 [3] = assay: Cytotoxicity against human HEK293 cells over expressing human NET assessed as cell viability after 48 hrs by neutral red assay; type: cell-based; details: HEK293, 48 h; in short: as §1
SH-SY5Y = assay: Cytotoxicity against human SH-SY5Y cells assessed as cell viability after 48 hrs by neutral red assay; type: cell-based
In short: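 SH-SY5Y grown in DMEM/F12 (1:1) with 10% FBS, 1 mM pyruvate, 2 mM glutamine and 0.1 mM non-essential amino acids, at 37 °C. Seeded 5x10^4 cells/well, treated 48 h, then neutral red uptake for 3 ± 1 h. Absorbance read at 540 nm (690 nm background). Viability was expressed as % of vehicle-treated cells. pEC50 came from a nonlinear sigmoidal fit (Hill slope 1), with 4 concentrations in triplicate on two separate days.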

PC-12 [4] = assay: Cytotoxicity against rat PC12 cells assessed as cell viability at 1 mM after 48 hrs by neutral red assay; type: cell-based; details: pc-12, 48 h, 1000 µM
In short: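 Undifferentiated PC-12 cells (rat pheochromocytoma) were seeded at 5x10^4 on collagen and differentiated for seven days with 100 ng/ml NGF in low-serum DMEM/F12. They were then exposed for 48 h to single concentrations. Neutral red staining lasted 3 ± 1 h, with absorbance at 540 nm (690 nm background). Viability was taken as % of vehicle, and each concentration was compared with untreated cells by one-way ANOVA.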

PC-12 [5] = assay: Cytotoxicity against rat PC12 cells assessed as cell viability after 48 hrs by neutral red assay; type: cell-based; details: PC-12, 48 h
In short: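 PC-12 (rat pheochromocytoma) cells on collagen were differentiated 7 days with 100 ng/ml NGF in low-serum DMEM/F12. Seeded at 5x10^4/well, then exposed 48h. Neutral red uptake for 3 ± 1 h, solubilised, A540 (690 nm background). Viability taken against vehicle. Tested 1 µM-1 mM, 4 concentrations in triplicate on two independent days. pEC50 by sigmoidal non-linear regression (Hill slope 1).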

HEK293 [6] = assay: Cytotoxicity against human HEK293 cells over expressing human DAT assessed as cell viability after 48 hrs by neutral red assay; type: cell-based; details: HEK293, 48 h; in short: as §1
[7] = Selectivity ratio of IC50 for SERT to IC50 for DAT
[8] = Selectivity ratio of IC50 for SERT to IC50 for NET
[9] = biological target: Sodium-dependent serotonin transporter (Homo sapiens, UniProt P31645); assay: Binding affinity to human SERT
Sodium-dependent serotonin transporter, sequence (P31645 whole entry): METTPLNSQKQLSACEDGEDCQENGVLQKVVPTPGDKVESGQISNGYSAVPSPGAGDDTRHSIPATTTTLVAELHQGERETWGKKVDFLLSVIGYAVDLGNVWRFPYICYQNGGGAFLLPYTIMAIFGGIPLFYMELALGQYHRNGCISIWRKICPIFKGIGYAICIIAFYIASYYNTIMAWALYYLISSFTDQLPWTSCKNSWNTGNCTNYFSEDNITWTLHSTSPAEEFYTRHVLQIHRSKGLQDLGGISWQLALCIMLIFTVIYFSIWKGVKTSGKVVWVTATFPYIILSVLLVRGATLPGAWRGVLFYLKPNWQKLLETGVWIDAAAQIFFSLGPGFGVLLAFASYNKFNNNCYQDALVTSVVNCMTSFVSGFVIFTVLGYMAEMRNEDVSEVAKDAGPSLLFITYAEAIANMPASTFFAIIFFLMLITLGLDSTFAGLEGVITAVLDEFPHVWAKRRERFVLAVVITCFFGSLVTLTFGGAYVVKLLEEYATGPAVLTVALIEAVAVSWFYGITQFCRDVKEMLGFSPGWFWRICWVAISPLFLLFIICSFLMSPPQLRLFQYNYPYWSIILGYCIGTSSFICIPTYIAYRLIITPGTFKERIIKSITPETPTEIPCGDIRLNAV

Compound | EC50 (HEK293 [1]) [µM] | EC50 (HEK293 [2]) [µM] | EC50 (HEK293 [3]) [µM] | EC50 (SH-SY5Y) [µM] | Activity (PC-12 [4]) | EC50 (PC-12 [5]) [µM] | EC50 (HEK293 [6]) [µM] | Ratio IC50 [7] | Ratio IC50 [8] | IC50 [9] [µM]
CCC(Cc1ccc(SC)cc1)NC=O (configuration not stated) | 61.7 | 64.6 | 79.4 | > 10000 | Toxic | 741 | 1120 |  |  | 
CSc1ccc(CC(C)NC(C)Cc2ccc(SC)cc2)cc1 (configuration not stated) | 16.2 | 25.7 | 25.1 | 22.4 |  | 27.5 | 26.3 |  |  | 
CCC(Cc1ccc(SC)cc1)NC (configuration not stated) |  | 55 | 66.1 |  |  |  | 417 |  |  | 
CSc1ccc(CC(N)Cc2ccc(SC)cc2)cc1 | 22.4 | 24.5 | 126 | 18.6 | Toxic | 631 | 25.1 |  |  | 
CSc1ccc(C/C(C)=N/O)cc1 | 3020 | 214 | 1740 | 339 | Toxic | 776 | 67.6 |  |  | 
CCc1nc(Cc2ccc(SC)cc2)c(C)cc1-c1ccc(SC)cc1 | 18.6 | 34.7 | 29.5 | 178 |  | 29.5 | 26.9 |  |  | 
CSc1ccc(CC(C)N)cc1 (configuration not stated) [4-METHYLTHIOAMPHETAMINE] |  | 22.4 | 22.4 | 513 |  | 295 | 41.7 | 3070 | 2370 | 
CSc1ccc(CC(C)NC=O)cc1 (configuration not stated) | 2880 | 1350 | 372 | > 10000 | Non-toxic | > 10000 | 2290 |  |  | 
CNC(C)Cc1ccc2c(c1)OCO2 (configuration not stated) [MIDOMAFETAMINE] |  | 490 | 1550 |  |  |  | 1950 |  |  | 
CC(N)Cc1ccc2c(c1)OCO2 (configuration not stated) [TENAMFETAMINE] |  | 692 | 589 |  |  |  | 5890 |  |  | 0.478
CSc1ccc(CC(Cc2ccc(SC)cc2)NC(C)=O)cc1 | 50.1 | 38.9 | 25.7 | 603 | Non-toxic | 4170 | 83.2 |  |  | 
CSc1ccc(Cc2ccncn2)cc1 | 9.33 | 16.6 | 63.1 | 2950 |  | 67.6 | 11.7 |  |  | 
CCNC(Cc1ccc(SC)cc1)Cc1ccc(SC)cc1 | 17 | 25.7 | 263 | 13.8 | Toxic | 229 | 26.9 |  |  | 
CSc1ccc(CC(Cc2ccc(SC)cc2)NC=O)cc1 |  | 50.1 | 457 | 32.4 |  | 38 | 87.1 |  |  | 
